Experimental data published in ChEMBL document CHEMBL1131467, “Identification and initial structure-activity relationships of a novel class of nonpeptide inhibitors of blood coagulation factor Xa” (J Med Chem, 1998).

Tests used:
Coagulation factor X = Coagulation factor X (Homo sapiens, UniProt P00742); assay: Inhibitory activity against human Coagulation factor X
Method in brief: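 Human factor Xa at 1 nM final, in 0.05 M Tris, 0.15 M NaCl, 0.1% PEG-8000, pH 7.5, room temperature. Compound preincubated with enzyme 30 min, then Spectrozyme FXa added (200 μM final). Run in triplicate. IC50 taken from initial velocities; Ki by Cheng-Prusoff, assuming competitive inhibition.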

Prothrombin = Prothrombin (Homo sapiens, UniProt P00734); assay: Inhibitory activity against human Thrombin
Method in brief: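 Human thrombin at 1 nM final, in Tris 0.05 M, NaCl 0.15 M, 0.1% PEG-8000, pH 7.5, room temperature. Enzyme and compound preincubated 30 min; reaction started with Pefachrome TH (50 μM final). Absorbance at 405 nm followed for 5 min. IC50 is the level that halves control initial velocity; apparent Ki by Cheng-Prusoff, assuming competitive inhibition.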

[1] = biological target: Cationic trypsin (Bos taurus); assay: Inhibitory activity against bovine trypsin

Sequence of Coagulation factor X (P00742 41-179 limits assumed): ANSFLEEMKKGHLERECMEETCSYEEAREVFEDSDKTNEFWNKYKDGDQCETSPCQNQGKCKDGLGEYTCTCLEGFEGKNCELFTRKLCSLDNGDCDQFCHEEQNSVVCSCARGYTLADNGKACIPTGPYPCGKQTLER
Sequence of Coagulation factor X (P00742 235-488 limits assumed): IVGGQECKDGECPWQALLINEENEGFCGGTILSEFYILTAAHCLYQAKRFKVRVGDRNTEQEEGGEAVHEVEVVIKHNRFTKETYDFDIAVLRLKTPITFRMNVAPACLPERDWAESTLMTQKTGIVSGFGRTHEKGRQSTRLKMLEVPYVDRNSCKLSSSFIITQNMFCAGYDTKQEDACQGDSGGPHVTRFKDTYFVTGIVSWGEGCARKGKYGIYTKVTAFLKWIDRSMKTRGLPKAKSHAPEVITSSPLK

| Structure (SMILES) | IC50 (Coagulation factor X) | IC50 (Prothrombin) | IC50 [1] |
| --- | --- | --- | --- |
| COC(=O)[C@@H](Cc1cccc(C(=N)N)c1)[C@@H](/C=C/c1ccccc1)NC(=O)c1ccccc1 | 2 µM | – | – |
| COC(=O)C(Cc1cccc(C(=N)N)c1)C(/C=C/c1ccccc1)NC(=O)c1ccccc1 (stereo unspecified) | 0.7 µM | – | – |
| CN(C)C(=O)C(Cc1cccc(C(=N)N)c1)C(/C=C/c1ccccc1)NC(=O)c1ccc(-c2ccccc2)cc1 (stereo unspecified) | 4.4 µM | – | – |
| COC(=O)C(Cc1cccc(C(=N)N)c1)C(/C=C/c1ccccc1)NC(=O)c1ccc(Cc2ccccc2)cc1 (stereo unspecified) | 0.46 µM | – | – |
| COC(=O)C(Cc1cccc(C(=N)N)c1)C(/C=C/c1ccccc1)NC(=O)C1CCC(C2CCCCC2)CC1 (stereo unspecified) | 1.12 µM | – | – |
| COC(=O)C(Cc1cccc(C(=N)N)c1)C(/C=C/c1ccccc1)NS(=O)(=O)c1ccc(-c2ccccc2)cc1 (stereo unspecified) | 1.97 µM | – | – |
| N=C(N)c1cccc(CC(C(=O)O)C(/C=C/c2ccccc2)NC(=O)c2ccc(-c3ccccc3)cc2)c1 (stereo unspecified) | 2.7 µM | 7.7 µM | – |
| COC(=O)[C@H](Cc1cccc(C(=N)N)c1)[C@@H](/C=C/c1ccccc1)NC(=O)c1ccccc1 | 0.7 µM | – | – |
| COC(=O)C(Cc1cccc(C(=N)N)c1)C(CCc1ccccc1)NC(=O)c1ccc(-c2ccccc2)cc1 (stereo in doubt; 8b) | 0.31 µM | – | – |
| N=C(N)c1cccc(CCC(/C=C/c2ccccc2)NC(=O)c2ccc(-c3ccccc3)cc2)c1 (stereo unspecified) | 0.95 µM | 31 µM | – |
| CC(=O)OCC(Cc1cccc(C(=N)N)c1)C(/C=C/c1ccccc1)NC(=O)c1ccc(-c2ccccc2)cc1 (stereo unspecified) | 0.36 µM | 3.8 µM | – |
| COC(=O)C(Cc1cccc(C(=N)N)c1)C(/C=C/c1ccccc1)NC(=O)c1cccc2ccccc12 (stereo unspecified) | 0.79 µM | – | – |
| COCC(Cc1cccc(C(=N)N)c1)C(/C=C/c1ccccc1)NC(=O)c1ccc(-c2ccccc2)cc1 (stereo unspecified) | 0.54 µM | 8.7 µM | 10 µM |
| COC(=O)C(Cc1cccc(C(=N)N)c1)C(/C=C/c1ccccc1)NC(=O)c1ccc(C2CCCCC2)cc1 (stereo unspecified) | 0.58 µM | – | – |
| COC(=O)C(Cc1cccc(C(=N)N)c1)C(CCc1ccccc1)NC(=O)c1ccc(-c2ccccc2)cc1 (stereo in doubt; 8a) | 0.06 µM | – | – |
| COC(=O)[C@H](Cc1cccc(C(=N)N)c1)[C@@H](CCc1ccccc1)NC(=O)c1ccc(-c2ccccc2)cc1 | 0.06 µM | – | – |
| N=C(N)c1cccc(CC(CO)C(/C=C/c2ccccc2)NC(=O)c2ccc(-c3ccccc3)cc2)c1 (stereo unspecified) | 0.65 µM | – | – |
| COC(=O)C(Cc1cccc(C(=N)N)c1)C(/C=C/c1ccccc1)NC(=O)c1ccc2ccccc2c1 (stereo unspecified) | 0.16 µM | – | – |
| COC(=O)C(Cc1cccc(C(=N)N)c1)C(/C=C/c1ccccc1)NC(=O)c1cccc(C)c1 (stereo unspecified) | 1.1 µM | – | – |
| COC(=O)C(Cc1cccc(C(=N)N)c1)C(/C=C/c1ccccc1)NC(=O)c1ccccc1C (stereo unspecified) | 1.2 µM | – | – |

Other lines, results leading:

| IC50 (Coagulation factor X) | IC50 (Prothrombin) | IC50 [1] | Structure (SMILES) |
| --- | --- | --- | --- |
| 0.11 µM | 18 µM | – | COC(=O)C(Cc1cccc(C(=N)N)c1)C(/C=C/c1ccccc1)NC(=O)c1ccc(-c2ccccc2)cc1 (stereo unspecified) |
| 0.36 µM | 2 µM | 2.8 µM | CCOc1ccc(-c2ccc(C(=O)NC(/C=C/c3ccccc3)C(Cc3cccc(C(=N)N)c3)C(=O)OC)cc2)cc1 (stereo unspecified) |
| 0.39 µM | 1.7 µM | 2.6 µM | CCc1cccc(-c2ccc(C(=O)NC(/C=C/c3ccccc3)C(Cc3cccc(C(=N)N)c3)C(=O)OC)cc2)c1 (stereo unspecified) |
| 1.22 µM | – | – | COC(=O)C(Cc1cccc(C(=N)N)c1)C(/C=C/c1ccccc1)NC(=O)c1ccc(Oc2ccccc2)cc1 (stereo unspecified) |
| 0.6 µM | – | – | COC(=O)C(Cc1cccc(C(=N)N)c1)C(/C=C/c1ccccc1)NC(=O)c1ccc(C)cc1 (stereo unspecified) |
| 0.38 µM | 5.3 µM | – | CCc1ccccc1-c1ccc(C(=O)NC(/C=C/c2ccccc2)C(Cc2cccc(C(=N)N)c2)C(=O)OC)cc1 (stereo unspecified) |
| 0.18 µM | 4.3 µM | 3.6 µM | CCOc1cccc(-c2ccc(C(=O)NC(/C=C/c3ccccc3)C(Cc3cccc(C(=N)N)c3)C(=O)OC)cc2)c1 (stereo unspecified) |
| 0.89 µM | – | – | CCc1ccc(-c2ccc(C(=O)NC(/C=C/c3ccccc3)C(Cc3cccc(C(=N)N)c3)C(=O)OC)cc2)cc1 (stereo unspecified) |
| 0.24 µM | 4.8 µM | 2.8 µM | COC(=O)C(Cc1cccc(C(=N)N)c1)C(/C=C/c1ccccc1)NC(=O)c1ccc(-c2ccc(C)cc2)cc1 (stereo unspecified) |
| 0.09 µM | 9 µM | 3.1 µM | COC(=O)C(Cc1cccc(C(=N)N)c1)C(/C=C/c1ccccc1)NC(=O)c1ccc(-c2ccccc2C)cc1 (stereo unspecified) |
| 0.05 µM | 3.3 µM | 1.8 µM | COC(=O)C(Cc1cccc(C(=N)N)c1)C(/C=C/c1ccccc1)NC(=O)c1ccc(-c2ccccc2OC)cc1 (stereo unspecified) |
| 0.03 µM | 4.7 µM | – | COC(=O)C(Cc1cccc(C(=N)N)c1)C(/C=C/c1ccccc1)NC(=O)c1ccc(-c2ccc(OC)c(OC)c2)cc1 (stereo unspecified) |
| 0.12 µM | 7.2 µM | – | COC(=O)C(Cc1cccc(C(=N)N)c1)C(/C=C/c1ccccc1)NC(=O)c1ccc(-c2cccc(C)c2)cc1 (stereo unspecified) |
| 0.09 µM | 3.5 µM | 2.9 µM | COC(=O)C(Cc1cccc(C(=N)N)c1)C(/C=C/c1ccccc1)NC(=O)c1ccc(-c2ccc(OC)cc2OC)cc1 (stereo unspecified) |
| 0.06 µM | 3.8 µM | 1.8 µM | CCOc1ccccc1-c1ccc(C(=O)NC(/C=C/c2ccccc2)C(Cc2cccc(C(=N)N)c2)C(=O)OC)cc1 (stereo unspecified) |
| 0.11 µM | 2.4 µM | 2.2 µM | COC(=O)C(Cc1cccc(C(=N)N)c1)C(/C=C/c1ccccc1)NC(=O)c1ccc(-c2cccc(OC)c2)cc1 (stereo unspecified) |
| 0.08 µM | 2.7 µM | 2.9 µM | COC(=O)C(Cc1cccc(C(=N)N)c1)C(/C=C/c1ccccc1)NC(=O)c1ccc(-c2ccc(OC)cc2)cc1 (stereo unspecified) |
